# Reference: PubChem BioAssay AID2152 (The Scripps Research Institute Molecular Screening Center, 2009)
# The whole screen tested about 2,300 compounds, of which about 25 (1%) were called active. For the sample, actives were picked, then their nearest neighbours and some compounds at random. A number with no mark means an inactive call.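 How the source made its calls: active means mean inhibition over three replicate wells above the hit threshold derived in the earlier primary screen (cut at about 45% in these data); inactive means the rest.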
# Tested on: Hepatitis C virus core protein (core106 dimerization)
# Assay: inhibitors of HCV core protein dimerization, confirmation, biochemical, TR-FRET, triplicate (AID 2152);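 further: 0% = DMSO wells and 100% = unlabelled core106 competitor control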
# Details: TR-FRET GST-/Flag-core106 dimerization, HTRF; at 5 µM; active compounds read high
# How it was run: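 Test system: GST- and Flag-tagged HCV core106 peptides, dimerization via antibody TR-FRET / Amount: 17 nM Flag- plus 13.5 nM GST-core106 / Probe or stimulus: Eu(K)-anti-GST plus XL665-anti-FLAG antibodies / Compound dosing: one 5 µM dose, 0.5% DMSO / Times: 4 h incubation, 22.5 °C / Technique: TR-FRET, 340 nm excitation, 671/617 nm emission / Evaluation: percent inhibition from emission ratio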
row,SMILES,inhibition
1,CCc1ccc(-c2csc(NC(=O)C3=NN(c4ccccc4)C(=O)CC3)n2)cc1,-3.1%
2,CS(=O)(=O)N1CCc2cc(-c3csc(NC(=O)C(c4ccccc4)c4ccccc4)n3)ccc21,-5%
3,COc1ccc(-c2cc(C(=O)Nc3sc4c(c3C#N)CCCC4)c3ccccc3n2)cc1OC,-1.02%
4,COc1ccc(C(=O)N/C(=C/c2cccc3ccccc23)C(=O)NCCc2c[nH]c3ccccc23)cc1OC,-0.16%
5,Cc1oc(-c2ccc(F)cc2)cc1-c1nn2c(-c3ccoc3C)nnc2s1,20.6%
6,CN(C(=O)COC(=O)c1cc(-c2ccco2)nc2ccccc12)C1CCS(=O)(=O)C1 (stereo not given),49.6% (active)
7,O=C(/C=C/c1ccc(Br)o1)OCc1nc2ccsc2c(=O)[nH]1,46% (active)
8,O=c1cc(-c2ccccc2Cl)c2c([nH]1)CCC2,-2.22%
9,CSc1nc(N(C)CCO)c2sc3nc(-c4ccco4)c4c(c3c2n1)CCC4,-23.5%
10,COc1ccc(CCNC(=O)c2ccc3c(c2)NC(=O)C(CSCc2cc(C)ccc2C)N3)cc1OC (stereo not given),2.87%
11,COc1ccc(NS(=O)(=O)c2ccc(O)c(NC(=O)c3cc4c(C)nn(-c5ccc(F)cc5)c4s3)c2)cc1,-2.83%
12,COc1ccc(CC(=O)OCC(=O)Nc2ncc(Cl)cc2Cl)cc1,-1.83%
13,CCN(CC)c1cc2nc(C)n(Cc3ccccc3)c(=O)c2cc1NC(=O)C1CC1,3.07%
14,CCN(CC(=O)Nc1c(F)cccc1F)C(=O)c1cccc(-n2cccc2)c1,3.91%
15,CC1CC1C(=O)Nc1nc(-c2cccs2)c(-c2cccs2)s1 (stereo not given),7.18%
16,Cc1sccc1C1C(C#N)=C(N)SC(N)=C1C#N,32.6%
17,CN(CC(=O)Nc1ccc(F)cc1)C(=O)c1cc(-c2ccco2)nc2ccccc12,13.3%
18,Cc1ccc2nc(C)cc(C(=O)OCC(=O)c3ccc(Cl)c([N+](=O)[O-])c3)c2c1,-4.97%
19,CC(C)Cc1nc(N2CCN(C(=O)c3ccco3)CC2)c(C#N)c2c1CCC2,-9.13%
20,Cc1cccc(N2CSC3=C(C#N)C(c4ccc(C)o4)CC(=O)N3C2)c1 (stereo not given),50.5% (active)
21,O=C(Nc1ccc(NC(=S)NC(=O)C(c2ccccc2)c2ccccc2)cc1)c1ccccc1,5.69%
22,O=C(COC(=O)c1ccccc1Oc1ccccc1)NCc1ccco1,-1.91%

row,SMILES,inhibition
1,Cc1ccc(C)c(NC(=O)CSc2nc3nc(-c4cccs4)cc(C(F)(F)F)c3c(=O)[nH]2)c1,4.9%
2,C=CCOc1ccc(-c2nc3c(c(=O)[nH]c(=O)n3Cc3ccccc3)n2CCCOC)cc1,3%
3,COc1ccc(C2=NN(c3nc(-c4ccccc4)c(CC(=O)O)s3)C(c3ccco3)C2)cc1 (stereo not given),51.3% (active)
4,CN(Cc1ccccc1)C(=O)C1CCN(S(=O)(=O)c2ccc3nc4c(c(C(=O)O)c3c2)CCCC4)CC1,3.04%
5,N#Cc1c(-c2cccc(F)c2)cc(-c2ccccc2)nc1Br,9.78%
6,COc1ccc(N2CCN(C(=O)c3ccc4c(c3)NC(=O)C(CSCc3ccc(C)cc3)N4)CC2)cc1 (stereo not given),27%
7,O=C1COc2ccc(C(=O)COC(=O)/C=C/c3ccc(Br)o3)cc2N1,35.5%
8,CC1CCc2sc(C(=O)N/N=C/c3ccc([N+](=O)[O-])cc3)cc2C1 (stereo not given),-11.5%
9,Cc1ccc(C2C(C#N)=C(N)Oc3c2sc2ccccc32)o1 (stereo not given),14%
10,CC1=C(C#N)C(=O)N(C2CCS(=O)(=O)C2)C(=O)/C1=C\c1ccco1 (stereo not given),56.2% (active)
11,Cc1ccc(NC(=O)CN2C(=O)N/C(=C/c3ccco3)C2=O)cc1,-4.53%
12,CCOC(=O)c1cccc(NC(=O)C2CCCN(c3nnc(N4CCCC4=O)s3)C2)c1 (stereo not given),-7.1%
13,CN(C)c1ccc(/C=C/C=C2/SC(=S)N(c3ccccc3)C2=O)cc1,-12.6%
14,C=C(NC(=O)C(=C)NC(=O)c1csc(C2=NC3c4csc(n4)C4NC(=O)c5csc(n5)C([C@@](C)(O)C(C)O)NC(=O)C5CSC(=N5)/C(=C\C)NC(=O)C(C(C)O)NC(=O)c5csc(n5)[C@]3(CC2)NC(=O)C(C)NC(=O)C(=C)NC(=O)C(C)NC(=O)C(C(C)CC)NC2C=Cc3c(C(C)O)cc(nc3C2O)C(=O)OC4C)n1)C(N)=O (stereo not given in full),47.5% (active)
15,CC1CCCCC12NC(=O)N(CC(=O)c1ccc[nH]1)C2=O (stereo not given),-2.48%
16,O=C(c1cc(-c2ccccn2)nc2ccc(Br)cc12)N1CCN(S(=O)(=O)c2ccccc2)CC1,17%
17,COc1ccccc1N1CCN(C(=O)c2ccc3c(c2)NC(=O)C(CSCc2ccccc2C)N3)CC1 (stereo not given),25.3%
18,Cc1ccc(C)c(NC(=O)CN(C)C(=O)c2cccc(-n3cccc3)c2)c1,4.94%
19,CSc1nc(SCC(=O)NCc2ccco2)c2c3c(sc2n1)CN(C)CC3,20.1%
20,COc1ccc(/C=C/C(=O)Nc2cc(C)nn2-c2nc3ccccc3n2Cc2cccc([N+](=O)[O-])c2)cc1,-5.15%
21,CCCN(CCC)C(=O)c1cc(-c2ccc3c(c2)OCO3)nc2ccccc12,-2.46%
22,Cc1ccc(C2CC(=O)N3CN(c4ccc(Br)cc4)CSC3=C2C#N)o1 (stereo not given),-1.74%

row,SMILES,inhibition
1,O=C(/C=C\c1ccc2c(c1)OCO2)Nc1c2c(nn1-c1ccc(Cl)cc1)CSC2,-1.47%
2,O=c1c2ccccc2nc2sc3ccccc3n12,-1%
3,CC[C@@H](C)CN1C(=O)N[C@@H](c2ccccc2)C(C(C)=O)=C1C,5.08%
4,CCOc1cc(/C=N/NC(N)=O)cc(Br)c1OCC(=O)Nc1cccc2ccccc12,2.46%
5,COc1ccc(NC(=O)NNC(=O)COc2ccc3cc(Br)ccc3c2)c(OC)c1,0.29%
6,O=C1C2C3C=CC(C4CC34)C2C(=O)N1/N=C/c1ccc(-c2ccc(Cl)cc2[N+](=O)[O-])o1 (stereo not given),-5.46%
7,CN(CC(=O)Nc1sccc1C#N)C1CCCCC1,6.43%
8,COc1ccccc1Nc1ncc(-c2cccs2)s1,-8.18%
9,Cc1ccc(NC(=O)Nc2nnc(Cc3ccc([N+](=O)[O-])cc3)s2)cc1,6.61%
10,Cc1ccc(-c2cc(C(F)F)n3ncc(C(=O)Nc4c(C)nn(Cc5ccccc5Cl)c4C)c3n2)cc1,0.26%
11,O=C1CC(c2ccco2)Cc2nc(N3CCc4ccccc4C3)ncc21 (stereo not given),0.9%
12,O=C(OCC(=O)c1ccc(Cl)s1)c1cnccn1,1.14%
13,COc1cc(C(=O)NCC(=O)OCC(=O)c2cccc3ccccc23)cc(OC)c1OC,-3.85%
14,N#Cc1c(-c2ccco2)cc(-c2ccccn2)nc1N,3.09%
15,Cc1ccc(NC(=O)N(Cc2ccc3c(c2)OCO3)Cc2cc3cc4c(cc3[nH]c2=O)OCCO4)cc1,2.67%
16,C=CCn1c(C)cc(C(=O)COC(=O)c2ccc3c(c2)NC(=O)CS3)c1C,-0.86%
17,O=C(Nc1ccccc1)c1ccc(Nc2c([N+](=O)[O-])cc([N+](=O)[O-])c3ccccc23)cc1,1.02%
18,O=C(OCC(=O)N1CCN(C(=O)c2ccco2)CC1)c1cc(-c2ccco2)nc2ccccc12,30.6%
19,CN1CCc2c(sc3c2c(=O)n(-c2ccccc2)c2nnc(SCc4ccccc4)n32)C1,3.83%
20,COc1ccccc1/C=c1\sc2nc(-c3ccco3)nn2c1=O,8.15%
21,O=C(COc1ccccc1)Nc1ccc(-c2nnc(-c3ccco3)o2)cc1,21.3%
